These results are taken from ChEMBL document CHEMBL1154062, “Novel and potent small-molecule urotensin II receptor agonists” (Bioorg Med Chem, 2009).

The source made the active and inactive calls. The rule behind the calls is not given here.

What all share (format): functional, cell-based
One assay has as its target T1, Urotensin-2 receptor (Homo sapiens, UniProt Q9UKP6).
T1 sequence (Q9UKP6 whole entry): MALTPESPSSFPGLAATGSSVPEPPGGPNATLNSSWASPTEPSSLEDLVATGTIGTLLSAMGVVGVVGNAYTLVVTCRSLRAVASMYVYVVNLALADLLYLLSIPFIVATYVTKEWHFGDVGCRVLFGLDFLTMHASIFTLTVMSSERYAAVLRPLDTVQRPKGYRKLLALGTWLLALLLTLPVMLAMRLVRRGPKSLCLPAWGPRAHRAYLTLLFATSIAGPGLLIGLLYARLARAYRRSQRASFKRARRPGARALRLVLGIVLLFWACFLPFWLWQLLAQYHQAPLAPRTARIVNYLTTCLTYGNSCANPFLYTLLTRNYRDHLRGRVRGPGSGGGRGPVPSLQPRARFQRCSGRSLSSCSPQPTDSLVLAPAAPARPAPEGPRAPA
The experiment in a line: (§1) Agonist activity against human urotensin 2 receptor expressed in […] cells assessed as beta-galactosidase activity after 5 days by R-SAT assay. The essentials: (§2)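 NIH-3T3 cells grown to 80% confluence in DMEM with 10% bovine calf serum, transiently transfected in roller bottles for 18 h with human UT receptor plus β-galactosidase marker, then frozen. Thawed cells were plated in DMEM with 0.4% calf serum and 30% UltraCulture onto compound. They were incubated 5 days in 5% CO2, with reporter read at 420 nm. Eight doses in triplicate; EC50 from 2–5 determinations; efficacy normalized to UII = 100%.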

Assay [1] addresses T2, Urotensin-2 receptor (Homo sapiens) (UniProt Q9UKP6).
T2 sequence (whole entry): T1 sequence (Q9UKP6 whole entry)
Kind of assay: Agonist activity against human urotensin 2 receptor expressed in […] cells assessed as beta-galactosidase activity after 5 days by R-SAT assay relative to urotensin 2. The method in brief:
as §2

Assay [2] deals with T2, Urotensin-2 receptor (Homo sapiens). Described as §1. The essentials: as §2

What is called EC50 is the concentration at which the effect is half-maximal. With `CN(C)CCC(NC(=O)c1ccc(-c2ccc3ccccc3c2)cc1)c1ccc(Cl)cc1` (configuration not stated), on Urotensin-2 receptor, the EC50 was 309 nM. In assay [1], the Efficacy is 131%.
`COc1ccc(-c2cccc(C(=O)NC(CCN(C)C)c3ccc(Cl)cc3)c2)cc1` (configuration not stated): the EC50 on Urotensin-2 receptor is 575 nM. The Efficacy in assay [1] turned out to be 78%.
For `CN(C)CCC(NC(=O)c1ccc(-c2ccccc2)cc1)c1ccc2ccccc2c1` (configuration not stated), the concentration giving a half-maximal response (EC50) on Urotensin-2 receptor is 120 nM. In assay [1], the Efficacy was found to be 111%.
With `CN(C)CC[C@@H](NC(=O)c1ccc(-c2ccc(Cl)cc2)cc1)c1ccc2ccccc2c1`, the EC50 at Urotensin-2 receptor is 457 nM. Also, the Efficacy in assay [1] was 53%.
For `CN(C)CCC(NC(=O)c1ccc(-c2ccc(Cl)cc2)cc1)c1ccc2ccccc2c1` (configuration not stated), the EC50 on Urotensin-2 receptor is 43.7 nM. Moreover, the Efficacy in assay [1] turned out to be 129%.
As to `CN(C)CC[C@H](NC(=O)c1ccc(-c2ccc(Cl)cc2)cc1)c1ccc2ccccc2c1`, at Urotensin-2 receptor, the EC50 was 22.9 nM. Also, the Efficacy in assay [1] was found to be 129%.
In the case of `COc1ccc(-c2cccc(C(=O)NC(CCN(C)C)c3ccc(C)cc3)c2)cc1` (configuration not stated), the EC50 at Urotensin-2 receptor was 1070 nM. For the same compound, the Efficacy in assay [1] was found to be 69%.
With `CO[C@@H](C(=O)N[C@H](CCN(C)C)c1ccc(Cl)cc1)c1ccccc1`, the Efficacy in assay [1] was 112%.
For `CN(C)CCC(NC(=O)c1cccc(-c2ccc(Cl)cc2)c1)c1ccc2ccccc2c1` (configuration not stated), the 50% effective concentration (EC50) at Urotensin-2 receptor is 1100 nM. In assay [1], the Efficacy turned out to be 45%.
For the compound `CN(C)CCC(NC(=O)c1cccc(-c2ccccc2)c1)c1ccc2ccccc2c1` (configuration not stated), the 50% effective concentration (EC50) at Urotensin-2 receptor was 537 nM. The Efficacy in assay [1] stood at 67%.
In the case of `COc1ccc(-c2ccc(C(=O)NC(CCN(C)C)c3ccc(Cl)cc3)cc2)cc1` (configuration not stated), the EC50 on Urotensin-2 receptor was 74.1 nM. In assay [1], the Efficacy was 143%.
Take `CN(C)CCC(NC(=O)c1cccc(-c2ccc(Cl)cc2)c1)c1ccc(Cl)cc1` (configuration not stated): on Urotensin-2 receptor, the EC50 was 437 nM. For the same compound, in assay [1], the Efficacy was 63%.
For the compound `Cc1ccc(C(CCN(C)C)NC(=O)c2cccc(-c3ccccc3)c2)cc1` (configuration not stated), the EC50 at Urotensin-2 receptor is 813 nM. Moreover, the Efficacy in assay [1] was determined as 45%.
Take `CN(C)CCC(NC(=O)c1ccc(-c2ccc(Cl)cc2)cc1)c1ccc(Cl)cc1` (configuration not stated): the concentration giving a half-maximal response (EC50) on Urotensin-2 receptor was 75.9 nM. The Efficacy in assay [1] is 137%.
Regarding `CN(C)CCCC(NC(=O)c1ccccc1)c1ccc(Cl)cc1` (configuration not stated), the EC50 at Urotensin-2 receptor was 3800 nM. In assay [1], the Efficacy stood at 77%.
Consider `COc1ccc(-c2ccc(C(=O)NC(CCN(C)C)c3ccc(C)cc3)cc2)cc1` (configuration not stated), for which, on Urotensin-2 receptor, the EC50 was 347 nM. In addition, in assay [1], the Efficacy stood at 119%.
As to `CN(C)CCC(NC(=O)c1cccc(-c2ccc3ccccc3c2)c1)c1ccc(Cl)cc1` (configuration not stated), at Urotensin-2 receptor, the EC50 was 363 nM. Besides, in assay [1], the Efficacy amounted to 41%.
On the same counts, the results for `COc1ccc(-c2ccc(C(=O)NC(CCN(C)C)c3ccc4ccccc4c3)cc2)cc1` (configuration not stated) are 105 nM and 111%.
With `CN(C)CCCC(NC(=O)c1ccc(-c2ccccc2)cc1)c1ccc(Cl)cc1` (configuration not stated), the EC50 at Urotensin-2 receptor was 316 nM. For the same compound, the Efficacy in assay [1] is 91%.
With `CN(C)CC[C@@H](NC(=O)c1ccc(-c2ccccc2)cc1)c1ccc(Cl)cc1`, in assay [1], the Efficacy was 96%.
As to `O=C(NC(CCN1CCCCC1)c1ccc(Cl)cc1)c1ccccc1` (configuration not stated), the EC50 on Urotensin-2 receptor was 6460 nM. Further, the Efficacy in assay [1] is 55%.
As for `COc1ccc(-c2cccc(C(=O)NC(CCN(C)C)c3ccc4ccccc4c3)c2)cc1` (configuration not stated), the EC50 on Urotensin-2 receptor is 646 nM. Also, the Efficacy in assay [1] came to 50%.
For `CN(C)CCC(NC(=O)c1cccc(-c2ccccc2)c1)c1ccc(Cl)cc1` (configuration not stated) the same measures were 575 nM and 92%.
With `Cc1ccc(C(CCN(C)C)NC(=O)c2cccc(-c3ccc4ccccc4c3)c2)cc1` (configuration not stated), the pEC50 result in assay [2] is “inactive”. The Efficacy entry in assay [1] was “inactive”.
Regarding `Cc1ccc(C(CCN(C)C)NC(=O)c2ccc(-c3ccc4ccccc4c3)cc2)cc1` (configuration not stated), the EC50 at Urotensin-2 receptor is 813 nM. For the same compound, in assay [1], the Efficacy was 83%.
With `CN(C)CCC(NC(=O)c1cccc(-c2ccc3ccccc3c2)c1)c1ccc2ccccc2c1` (configuration not stated), the EC50 on Urotensin-2 receptor was 3470 nM.
In the case of `CN(C)CCC(NC(=O)c1ccc(-c2ccccc2)cc1)c1ccc(Cl)cc1` (configuration not stated), the Efficacy in assay [1] amounted to 116%.
For the compound `CO[C@@H](C(=O)N[C@@H](CCN(C)C)c1ccc2ccccc2c1)c1ccccc1`, at Urotensin-2 receptor, the EC50 is 741 nM. In assay [1], the Efficacy is 140%.
On to `CO[C@@H](C(=O)N[C@H](CCN(C)C)c1ccc2ccccc2c1)c1ccccc1`, for which the EC50 at Urotensin-2 receptor was 2750 nM. Moreover, the Efficacy in assay [1] stood at 53%.
As to `CN(C)CCC1(c2ccc(Cl)cc2)Cc2ccccc2C(=O)O1` (configuration not stated), at Urotensin-2 receptor, the EC50 is not below 1120 nM.
In the case of `Cc1ccc(C(CCN(C)C)NC(=O)c2ccc(-c3ccccc3)cc2)cc1` (configuration not stated), the EC50 on Urotensin-2 receptor is 200 nM. The Efficacy in assay [1] stood at 114%.
For `Cc1ccc(C(CCN(C)C)NC(=O)c2ccc(-c3ccc(Cl)cc3)cc2)cc1` (configuration not stated) the same measures were 126 nM and 108%.
As to `CO[C@@H](C(=O)N[C@@H](CCN(C)C)c1ccc(Cl)cc1)c1ccccc1`, in assay [1], the Efficacy worked out at 165%.
On to `CN(C)CCC(NC(=O)c1ccc(-c2ccc3ccccc3c2)cc1)c1ccc2ccccc2c1` (configuration not stated), for which the EC50 on Urotensin-2 receptor is 525 nM. Further, the Efficacy in assay [1] came to 77%.
`O=C(NC(CCN1CCCCC1)c1ccc(Cl)cc1)c1ccc(-c2ccccc2)cc1` (configuration not stated): on Urotensin-2 receptor, the EC50 is 661 nM. Also, the Efficacy in assay [1] came out at 57%.
For `CN(C)CC[C@H](NC(=O)c1ccc(-c2ccccc2)cc1)c1ccc(Cl)cc1`, the Efficacy in assay [1] turned out to be 116%.
For `Cc1ccc(C(CCN(C)C)NC(=O)c2cccc(-c3ccc(Cl)cc3)c2)cc1` (configuration not stated), the EC50 on Urotensin-2 receptor was 646 nM. The Efficacy in assay [1] was 39%.
